Bioassay records as filed in PubChem BioAssay.
Sampled rows, rich in hits. Any-hit rate of the full collection: about 3.3%.
SENP1 inh: SENP1 (human) catalytic domain inhibition; Q9P0U3; recombinant SENP1 catalytic domain, CyPet-SUMO1-YPet FRET cleavage; inhibition, % at 10 µM; hit rate 0.21% among 360,000; AID 624204;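 active = inhibition at least 30% at 10 µM, raw YFP signal under a set limit, fluorescence ratio 0.5 to 1.5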;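 also: 0% = enzyme with DMSO and 100% = no enzyme wells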
Target sequence (Q9P0U3 419-644 limits assumed): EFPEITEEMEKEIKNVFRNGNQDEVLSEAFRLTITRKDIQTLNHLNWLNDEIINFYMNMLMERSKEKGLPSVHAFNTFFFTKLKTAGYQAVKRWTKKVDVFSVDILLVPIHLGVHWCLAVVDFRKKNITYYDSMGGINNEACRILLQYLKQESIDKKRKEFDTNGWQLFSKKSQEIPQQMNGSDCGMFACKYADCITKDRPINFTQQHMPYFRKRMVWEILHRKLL
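Test system: recombinant human SENP1 catalytic domain, His6-tagged / Medium: pH 8 Tris buffer with EDTA, NaCl, BME, BSA, NP40, catalase / Also added: SUMO1 FRET substrate flanked by Cypet and Ypet, 25 nM / Times: 50 min reaction at room temperature / Signal: FRET, CFP and YFP emission / Control set: no-enzyme low control and enzyme-plus-DMSO high control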
SENP8 block-1: blocks the human protease SENP8; Q96LD8; purified SENP8, Z-RLRGG-aminoluciferin cleavage, luminescence; AID 2540; hit rate 1.2% among 330,000; inhibition, % at 10 µM; in the data active = inhibition above about 50%
SENP7 inh: inhibitors of human SENP7 protease | Q9BQF6 | inhibition, % at 5 µM | hit rate 1.5% among 330,000 | recombinant SENP7, Z-RLRGG-aminoluciferin luminescence, 40 min | AID 434973;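 active = inhibition above about 50% at the single test dose, limit read from the data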;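 also: plate controls were DMSO with enzyme for no effect and no enzyme buffer wells for full effect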
Target sequence (Q9BQF6 706-1050 limits assumed): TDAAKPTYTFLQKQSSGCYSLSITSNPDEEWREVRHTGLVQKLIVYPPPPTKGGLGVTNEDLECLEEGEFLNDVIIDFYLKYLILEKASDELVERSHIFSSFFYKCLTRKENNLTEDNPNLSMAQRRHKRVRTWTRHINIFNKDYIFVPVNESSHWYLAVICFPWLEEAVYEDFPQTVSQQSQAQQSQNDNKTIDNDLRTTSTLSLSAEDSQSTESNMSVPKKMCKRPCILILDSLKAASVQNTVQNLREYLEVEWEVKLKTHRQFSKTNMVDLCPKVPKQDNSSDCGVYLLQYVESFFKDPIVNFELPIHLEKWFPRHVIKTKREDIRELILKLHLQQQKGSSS
NRP1-CendR mod: NRP-1/CendR interaction modulation; O14786; FAM-RPARPAR peptide binding to NRP-1, fluorescence polarization; inhibition, % at 25 µM; hit rate 0.85% among 360,000;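 active = inhibition or corrected inhibition above about 18%, plus a signal ratio from 0.5 to 1.5, limit read from the data, passing the limit was not always enough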
SENP6 block: inhibitors of human SENP6 protease. hit rate 1.8% among 330,000. Recombinant SENP6 catalytic domain, aminoluciferin luminescence. inhibition, % at 10 µM;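 active = inhibition above about 50% at the single tested dose, limit read from the data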;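 also: plate controls were DMSO wells with enzyme for no effect and DMSO wells lacking enzyme for full effect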
SENP8 block-2: inhibitors of human SENP8 protease | recombinant SENP8, Nedd8 substrate fluorescence | inhibition, % at 20 µM | hit rate 0.64% among 360,000 | AID 602440; in the data active = inhibition mostly above about 40%, no sharp cut-off; inactive = mostly below about 27%
* hit, by the source's call; · = no result given.

SMILES	SENP1 inh	SENP8 block-1	SENP7 inh	NRP1-CendR mod	SENP6 block	SENP8 block-2
CC(=O)Nc1nc(-c2ccc(-c3ccccc3)cc2)cs1	2.5	·	·	21.0*	·	-14.1
CCCN=C1N/C(=C\c2ccco2)C(=O)N1c1ccccc1	-19.4	2.3	-3.2	43.3*	-0.2	-394.1
Cn1cnc(S(=O)(=O)N2CCCC(c3cc(C(=O)Nc4ccc(F)c(Cl)c4)no3)C2)c1 (stereo unspecified)	1.3	·	·	13.2	·	10.8
Cc1onc(-c2ccccc2Cl)c1C(=O)N1CCOC12CCN(c1cccc(F)n1)CC2	-1.4	0.1	7.5	17.7*	9.3	5.4
Cc1ccn2c(c1)nc(=O)c1cc(S(=O)(=O)N3CCOCC3)ccc12	-2.2	-10.4	-46.7	20.9*	-24.6	-330.2
CCOC(=O)C(=CNc1ccc(O)c(C(=O)OC)c1)C(=O)OCC	-3.1	-0.8	0.7	25.1*	-1.1	-384.2
CCN1C(=O)/C(=C/C=C2\C=CN(CC)c3ccccc32)SC1=S	-16.5	·	·	-0.7	·	63.9*
COC(=O)C1=CN(c2cccc(OCc3ccccc3)c2)C(N)=C(C#N)C1c1ccc(-c2ccccc2)cc1 (stereo unspecified)	-17.6	·	·	0.9	·	-211.4
O=[N+]([O-])c1ccc(O)c(/C=N\N=C2c3ccccc3-c3ccccc32)c1	58.1*	-3.0	3.9	0.9	6.7	38.6
COc1cc(C(=O)c2ccccc2)c([N+](=O)[O-])cc1OC	0.4	1.1	-6.8	-4.4	5.9	9.9
CN(C)C(=O)C[C@@H]1C=C[C@@H](NC(=O)C2CCC2)[C@@H](CO)O1	-0.3	·	·	-8.8	·	25.9
Cc1ccc(-c2nnn(CC(=O)N(c3cccc(F)c3)C(C(=O)NC(C)(C)C)c3ccco3)n2)o1 (stereo unspecified)	1.1	-8.1	9.0	43.5*	-8.6	0.6
COc1ccc(-c2cc3ccc(OCC(N)=O)cc3oc2=O)cc1OC	-89.5	-21.0	-22.6	6.6	-12.2	-323.0
CCN(CC)c1nc(C#N)cc(-c2ccc(OC)cc2)n1	-41.6	-3.4	3.2	24.1*	-13.0	-327.5
CN(Cc1ccccc1)C(=O)c1csc(COCCO)n1	-1.9	·	·	-9.9	·	3.5
CCCCCCCCN1C(=O)[C@H](CC(=O)NCCC(C)C)C[C@@]2(C(=O)OCC)CCCC=C12	-1.2	·	·	-6.2	·	16.0
COc1ccc(C(CNc2ccc(S(=O)(=O)N3CCN(C)CC3)cc2[N+](=O)[O-])N(C)C)cc1 (stereo unspecified)	3.2	-6.6	6.5	12.2	-11.6	-6.2
CCC(C)(C)NC(=O)C(c1ccco1)N(C(=O)c1csnn1)c1cccc(F)c1 (stereo unspecified)	0.4	-0.9	3.0	33.6*	-11.0	37.3
Cc1ccc(C)c(OCC(=O)N/N=C\c2cccn2C)c1	1.1	-5.3	0.9	35.4*	3.0	12.5
O=C(c1ccccc1)C1C(=O)c2ccccc2C1=O	4.3	0.8	11.6	9.0	9.1	46.3*
COc1ccc(CCNC(=O)c2nnn(CC(=O)Nc3ccccc3C)c2N)cc1OC	2.0	-13.1	-3.2	28.5*	-26.1	12.6
Nc1nc(N)c2[nH]c(=S)[nH]c2n1	-0.6	·	·	-11.8	·	-8.7
CCNC(=O)C1(C)CCCN(Cc2ccccc2-c2ccccc2)C1 (stereo unspecified)	4.6	·	·	22.7*	·	25.3
COc1ccccc1C=NNC(=O)NN=Cc1ccccc1OC	3.5	·	·	12.1	·	11.2
Cc1ccc(N2Cc3ccccc3C2=S)cc1	-0.8	44.3	59.2*	9.1	54.0*	1.3
SMILES	SENP1 inh	SENP8 block-1	SENP7 inh	NRP1-CendR mod	SENP6 block	SENP8 block-2
CC12CCC(=O)C=C1CCC1C2C(O)CC2(C)C1CCC2(O)C(=O)COC(=O)CCC1CCCC1 (stereo unspecified)	4.2	·	·	-1.8	·	-3.9
CCCNC(=O)c1ccc2c(=O)c(O)c(C)[nH]c2c1	-0.4	4.2	0.9	20.8*	-7.3	-446.9
COc1ccccc1OCC(=O)NCC(c1cccs1)N1CCOCC1 (stereo unspecified)	0.4	0.9	-6.1	24.9*	-8.3	-0.9
COC/C=C/C1=CC2=CC(=O)C(C)(OC(=O)c3cnc4ccccc4n3)C(=O)C2=CN1CC1CC1 (stereo unspecified)	-13.4	-2.7	17.6	29.3*	8.2	44.0*
O=c1cc(CSc2n[nH]c(-c3ccncc3)n2)nc2sccn12	-35.6	6.5	5.2	23.5*	-17.7	-6.5
COc1ccc(Cl)cc1C(=O)NNC(=O)C1CCCO1 (stereo unspecified)	3.2	-5.5	-3.8	-0.4	-10.8	2.4
O=C(Cc1cccs1)Nc1nc2c(s1)CCCC2	0.1	-15.0	-2.5	-5.4	25.8	-0.5
COc1ccc(C2=NC(c3ccccc3)CO2)cc1 (stereo unspecified)	·	63.2*	50.5*	·	69.9*	·
N#CC(c1ccc([N+](=O)[O-])cc1)C(CC(=O)c1ccccc1)c1ccccc1 (stereo unspecified)	4.9	·	·	27.9*	·	5.1
CCOC(=O)C1=CC[C@@H](c2cccc(Br)c2)N(S(=O)(=O)c2ccc(F)cc2)[C@H]1c1cccc(Cl)c1	1.0	·	·	-1.0	·	19.6
CCC(=O)Nc1nc2nc(-c3ccccc3)cc(-c3ccccc3)n2n1	2.0	-3.5	-3.4	20.7*	-8.9	-266.5
O=C(CSc1nnc(C2CC2)n1-c1ccccc1)N1CCNC1=O	0.2	-4.0	3.3	19.9*	4.2	4.9
O=c1c2cn[nH]c2nc(SCc2ccccc2F)n1-c1ccc(Br)cc1	-0.5	-31.3	-10.5	25.5*	-70.8	4.6
OC(c1ccccc1)c1nc(-c2cccc(C(F)(F)F)c2)cs1 (stereo unspecified)	4.9	·	·	10.0	·	18.7
C[C@H](CO)N1C[C@H](C)[C@@H](CN(C)C(=O)Nc2ccc(C(F)(F)F)cc2)Oc2c(NS(=O)(=O)c3cn(C)cn3)cccc2C1=O	2.6	-4.5	-9.1	9.5	1.8	6.8
NCCC(=O)NCCc1cnc[nH]1	-1.4	-1.5	3.4	-1.1	-12.0	6.4
CC(=O)c1cnc2cc(-c3ccccc3)nn2c1C	-2.7	-15.5	-5.3	-1.4	-11.6	-276.7
CC1(C)CC(=O)C2=C(C1)Oc1ncn3nc(-c4cccnc4)nc3c1C2c1ccccc1 (stereo unspecified)	0.5	·	·	31.1*	·	3.9
OCCN=Cc1c(O)[nH]c2ccccc12	2.8	-0.6	14.8	17.6	-8.5	15.2
C=C1CCN([C@@H](Cc2ccccc2)C(=O)Nc2ccc(OC)cc2)S(=O)(=O)c2ccccc21	1.2	8.1	-1.6	27.1*	-8.5	7.6
COc1ccc(/C=C2\SC(=S)N(N3C(=O)CCC3=O)C2=O)cc1O	-21.8	-1.4	0.9	36.4*	-11.9	14.7
COc1ccc(/C(C)=N/N2CCCCC2)c(O)c1	0.0	-2.6	7.6	3.0	-7.6	13.1
COc1ccccc1C(=O)NC(=O)CSc1nncn1C	1.1	-7.4	-8.5	26.2*	-8.8	-4.3
